Data as given in ChEMBL document CHEMBL1148905, “Cytotoxic constituents of roots of Chaerophyllum hirsutum” (J Nat Prod, 2004).
Structures can show the parent of a compound that is named as a salt.

Experiments:
Type in all cases: functional, cell-based
HL-60 = test: Cytotoxicity against human HL60 cells after 72 hrs by MTT assay; conditions: HL-60, 72 h
Procedure, shortened: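 HL-60 leukaemia cells in exponential growth, resuspended at 1 × 10^5 cells/mL in RPMI 1640 with 10% FBS, penicillin G and streptomycin. Drug exposure for 72 h, then viability by MTT. Growth at each concentration expressed as % of untreated controls. IC50 (50% growth inhibition) by linear regression. Mean ± SEM of three independent experiments. Doxorubicin hydrochloride as reference.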

HT-1080 = test: Cytotoxicity against human HT1080 cells after 72 hrs by MTT assay; conditions: HT-1080, 72 h
Procedure, shortened: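 HT1080 cells grown in DMEM with 10% FBS, penicillin G and streptomycin. Exponentially growing cultures seeded at 5 × 10^4 cells/mL and left to adhere 18 h before drug addition. MTT viability read after 72 h. Growth as % of untreated controls, IC50 by linear regression. Mean ± SEM of three independent experiments. Doxorubicin hydrochloride as reference.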

LoVo [1] = test: Cytotoxicity against human LoVo cells after 72 hrs by MTT assay
Procedure, shortened: (§1)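 Parental LoVo and the mdr-expressing (P-glycoprotein) LoVo/Doxo intestinal adenocarcinoma lines cultured in Ham's F12. Exponentially growing cells seeded at 5 × 10^4 cells/mL and allowed 18 h adherence before drug. MTT viability at 72 h. Growth as % of untreated controls, IC50 by linear regression. Mean ± SEM, three independent experiments. Doxorubicin hydrochloride as reference.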

LoVo [2] = test: Cytotoxicity against human doxorubicin-resistant LoVo cells after 72 hrs by MTT assay; procedure, shortened: as §1

SMILES: COc1cccc2c1C(=O)c1c(O)c3c(c(O)c1C2=O)C[C@@](O)(C(=O)CO)C[C@@H]3O[C@H]1C[C@H](N)[C@H](O)[C@H](C)O1 [DOXORUBICIN HYDROCHLORIDE]
- IC50 (HL-60): 0.01 µM
- IC50 (HT-1080): 0.012 µM
- IC50 (LoVo [1]): 0.2 µM
- IC50 (LoVo [2]): 13.2 µM

SMILES: COc1cc2ccc(=O)oc2cc1O [SCOPOLETIN]
- IC50 (HL-60): 9.5 µM
- IC50 (HT-1080): 12.5 µM
- IC50 (LoVo [1]): 7.3 µM
- IC50 (LoVo [2]): 18.5 µM

SMILES: C=C[C@@H](O)C#CC#C[C@@H](O)/C=C\CCCCCCC [FALCARINDIOL]
- IC50 (HL-60): 8.9 µM
- IC50 (HT-1080): 13 µM
- IC50 (LoVo [1]): 4.3 µM
- IC50 (LoVo [2]): > 40 µM

SMILES: O=C1O[C@@H](c2ccc(O)cc2)[C@H](C(=O)O)/C1=C\c1ccc(O)cc1 (relative stereo)
- IC50 (HL-60): 11.3 µM
- IC50 (HT-1080): 36 µM
- IC50 (LoVo [1]): 13.9 µM
- IC50 (LoVo [2]): > 40 µM

SMILES: O=C(O)/C(=C/c1ccc(O)cc1)[C@@H](C(=O)O)C(=O)c1ccc(O)cc1
- IC50 (HL-60): 11.5 µM
- IC50 (HT-1080): 30.6 µM
- IC50 (LoVo [1]): 16.4 µM
- IC50 (LoVo [2]): 19.6 µM

SMILES: COC(=O)/C=C/c1ccc(O)c(O)c1 [METHYLCAFFEATE]
- IC50 (HL-60): 7.5 µM
- IC50 (HT-1080): 11.1 µM
- IC50 (LoVo [1]): 5.8 µM
- IC50 (LoVo [2]): > 40 µM
